Measured values reported in ChEMBL document CHEMBL3124905, “Isothiocoumarin-3-carboxylic acid derivatives: synthesis, anticancer and antitrypanosomal activity evaluation” (Eur J Med Chem, 2014).

Columns and labels:
SF-268 = assay: Anticancer activity against human SF268 cells assessed as cell growth at 100 uM after 48 hrs by SRB assay; format: functional; conditions: SF-268, 48 h, read-out: Activity
Summary of the method: (§1)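 NCI one-dose primary screen on a three-line panel (breast MCF7, lung NCI-H460, CNS SF-268). Cells were inoculated and preincubated 24–48 h, then exposed to a single concentration of 10−4 M for 48 h. The endpoint was sulforhodamine B protein staining, and results are expressed as percent growth relative to untreated control cells. Negative values denote cytotoxicity.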

MCF7 = assay: Anticancer activity against human MCF7 cells assessed as cell growth at 100 uM after 48 hrs by SRB assay; format: functional; conditions: MCF7, 48 h, read-out: Activity; summary of the method: as §1
NCI-H460 [1] = assay: Anticancer activity against human NCI-H460 cells assessed as cell growth at 100 uM after 48 hrs by SRB assay; format: functional; conditions: NCI-H460, 48 h, read-out: Activity; summary of the method: as §1
[2] = Acute toxicity in ip dosed white mouse; format: organism-based; conditions: in vivo
Summary of the method: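 White male mice, 23-25 g, dosed intraperitoneally with compound dissolved in 0.9% NaCl saline plus 1-2 drops Polysorbate 80 (Tween-80). Solutions prepared immediately before use. Doses ranged 100-1000 mg/kg, testing 4 or 5 doses with 6 animals per dose. LD50 derived by the Litchfield-Wilcoxon method.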

[3] = tested on: Trypanosoma brucei brucei; assay: Antitrypanosomal activity against bloodstream form of Trypanosoma brucei brucei strain 90-13 assessed as inhibition of parasite growth at 10 ug/ml after 72 hrs by resazurin reduction test; format: functional; conditions: strain 90-13, 72 h
Summary of the method: (§2)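 Trypanosoma brucei brucei 90-13 bloodstream forms, grown in HMI9 with 10% FCS at 37 °C under 5% CO2. Log-phase parasites were seeded at 10^5 cells/mL with or without inhibitor, with stocks prepared in DMSO. After 72 h, resazurin was added and fluorescence was read at 530/590 nm after a further 4 h. Percent growth inhibition was calculated versus drug-free parasites, with DMSO as control.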

[4] = tested on: Trypanosoma brucei brucei; assay: Antitrypanosomal activity against bloodstream form of Trypanosoma brucei brucei strain 90-13 assessed as inhibition of parasite growth at 1 ug/ml after 72 hrs by resazurin reduction test; format: functional; conditions: strain 90-13, 72 h; summary of the method: as §2
MDA-MB-231 = assay: Growth inhibition of human MDA-MB-231/ATCC cells after 48 hrs by SRB assay; format: functional; conditions: MDA-MB-231, 48 h
Summary of the method: (§3)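 NCI five-dose assay against the ~60-cell-line panel (nine cancer types). Tenfold dilutions from 10−4 to 10−8 M were used with continuous 48-h exposure and SRB absorbance readout. Percent growth was computed from time-zero, control and treated absorbances. GI50 is the concentration giving 50% lower net protein increase than controls. Values not reached are reported as beyond the tested range.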

PC-3 = assay: Growth inhibition of human PC3 cells after 48 hrs by SRB assay; format: functional; conditions: PC-3, 48 h; summary of the method: as §3
[5] = Growth inhibition of human 786-O cells after 48 hrs by SRB assay; format: functional; conditions: 786-0, 48 h; summary of the method: as §3
M14 = assay: Growth inhibition of human M14 cells after 48 hrs by SRB assay; format: functional; conditions: M14, 48 h; summary of the method: as §3
LOX IMVI = assay: Growth inhibition of human LOXIMVI cells after 48 hrs by SRB assay; format: functional; summary of the method: as §3
U-251 = assay: Growth inhibition of human U251 cells after 48 hrs by SRB assay; format: functional; conditions: U-251, 48 h
Summary of the method: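 NCI ~60-cell-line five-dose screen. Cells were preincubated 24-48 h, then given compound at 10-fold dilutions from 10^-4 to 10^-8 M with 48 h continuous exposure. SRB protein stain was read by absorbance at time zero, in untreated control and with drug. GI50 was derived from [(Ti-Tz)/(C-Tz)]x100=50, TGI from Ti=Tz, and LC50 from [(Ti-Tz)/Tz]x100=-50.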

HCT-116 = assay: Growth inhibition of human HCT116 cells after 48 hrs by SRB assay; format: functional; conditions: HCT-116, 48 h; summary of the method: as §3
NCI-H460 [6] = assay: Growth inhibition of human NCI-H460 cells after 48 hrs by SRB assay; format: functional; conditions: NCI-H460, 48 h; summary of the method: as §3
NCI-H23 = assay: Growth inhibition of human NCI-H23 cells after 48 hrs by SRB assay; format: functional; conditions: NCI-H23, 48 h; summary of the method: as §3
HOP-62 = assay: Growth inhibition of human HOP62 cells after 48 hrs by SRB assay; format: functional; conditions: HOP-62, 48 h; summary of the method: as §3
[7] = Growth inhibition of human […] cells after 48 hrs by SRB assay; format: functional; summary of the method: as §3
MOLT-4 = assay: Growth inhibition of human MOLT4 cells after 48 hrs by SRB assay; format: functional; conditions: MOLT-4, 48 h; summary of the method: as §3
KM12 = assay: Growth inhibition of human KM12 cells after 48 hrs by SRB assay; format: functional; conditions: KM12, 48 h; summary of the method: as §3
CCRF-CEM = assay: Growth inhibition of human CCRF-CEM cells after 48 hrs by SRB assay; format: functional; summary of the method: as §3
[8] = Growth inhibition of human HOP92 cells after 48 hrs by SRB assay; format: functional; conditions: HOP-92, 48 h; summary of the method: as §3
BT-549 = assay: Growth inhibition of human BT549 cells after 48 hrs by SRB assay; format: functional; conditions: BT-549, 48 h; summary of the method: as §3
NCI/ADR-RES = assay: Growth inhibition of human NCI/ADR-RES cells after 48 hrs by SRB assay; format: functional; summary of the method: as §3

SMILES: COc1ccc2cc(C(=O)Nc3ccc(S(N)(=O)=O)cc3)sc(=O)c2c1OC
- growth at 100 µM (SF-268): 74%
- growth at 100 µM (MCF7): 72%
- growth at 100 µM (NCI-H460 [1]): 97%
- LD50 [2]: 870 mg/kg
- inhibition at 10 µg/mL [3]: > 50%
- inhibition at 1 µg/mL [4]: 59.8%

SMILES: O=C(Nc1cccc2ccccc12)c1cc2ccccc2c(=O)s1
- LD50 [2]: 410 mg/kg
- inhibition at 10 µg/mL [3]: > 50%
- inhibition at 1 µg/mL [4]: 60.8%

SMILES: COc1ccc2cc(C(=O)Nc3cccc(C(F)(F)F)c3)sc(=O)c2c1OC
- growth at 100 µM (SF-268): 49%
- growth at 100 µM (MCF7): 45%
- growth at 100 µM (NCI-H460 [1]): 4%
- LD50 [2]: 750 mg/kg
- inhibition at 10 µg/mL [3]: 5.46%
- GI50 (MDA-MB-231): 2.09 µM
- TGI (MDA-MB-231; read-out: pTGI (converted)): 5.37 µM
- GI50 (PC-3): 4.68 µM
- TGI (PC-3; read-out: pTGI (converted)): 19.5 µM
- GI50 [5]: 3.39 µM
- TGI ([5]; read-out: pTGI (converted)): 12.3 µM
- GI50 (M14): 7.76 µM
- TGI (M14; read-out: pTGI (converted)): 20 µM
- GI50 (LOX IMVI): 6.92 µM
- TGI (LOX IMVI; read-out: pTGI (converted)): 21.9 µM
- GI50 (U-251): 3.16 µM
- TGI (U-251; read-out: pTGI (converted)): 11 µM
- GI50 (HCT-116): 3.39 µM
- TGI (HCT-116; read-out: pTGI (converted)): 14.5 µM
- GI50 (NCI-H460 [6]): 5.37 µM
- TGI (NCI-H460 [6]; read-out: pTGI): > 100 µM
- GI50 (NCI-H23): 6.46 µM
- TGI (NCI-H23; read-out: pTGI (converted)): 18.6 µM
- GI50 (HOP-62): 5.37 µM
- TGI (HOP-62; read-out: pTGI (converted)): 16.2 µM
- GI50 [7]: 2.04 µM
- TGI ([7]; read-out: pTGI (converted)): 5.75 µM
- GI50 (MOLT-4): 5.62 µM
- TGI (MOLT-4; read-out: pTGI (converted)): 25.7 µM
- inhibition at 1 µg/mL [4]: -9.98%
- GI50 (KM12): 9.55 µM
- TGI (KM12; read-out: pTGI): > 100 µM
- GI50 (CCRF-CEM): 12 µM
- TGI (CCRF-CEM; read-out: pTGI (converted)): 91.2 µM
- GI50 [8]: 3.02 µM
- TGI ([8]; read-out: pTGI (converted)): 10 µM
- GI50 (BT-549): 2.45 µM
- TGI (BT-549; read-out: pTGI (converted)): 7.08 µM
- GI50 (NCI/ADR-RES): 8.43 µM
- TGI (NCI/ADR-RES; read-out: pTGI (converted)): 21.9 µM
